Source: PubChem
Hits are enriched below; roughly 2.4% of the tested compounds scored in any of these assays.
HNF4A DNA FP – change in binding of human HNF4 alpha to DNA; activity change, % at 10 µM; AID 1224865; 0.3% of 360,000 active; HNF4a-FITC DNA binding, fluorescence polarization, 1 h; in the data active = activity change above about 30%, passing the limit was not always enough
Rpn11 inh – inhibitors of human proteasome Rpn11; O00487; human 26S proteasome, Ub4-pepOG fluorescence polarization; 20S core pre-blocked with epoxomicin; inhibition, % at 20 µM; 0.59% of 360,000 active; AID 588493;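 active = inhibition at 20 µM, scaled to each plate's controls, above about 33%, limit read from the data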
TbMetRS inhib – blocks T. brucei methionyl-tRNA synthetase activity; purified T. brucei MetRS, ATP depletion, Kinase-Glo luminescence; inhibition, % at 11.9 µM; 0.4% of 360,000 active;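 active = inhibition above a per-plate cutoff of the control wells' mean inhibition plus 3 SD, cut at about 5.5% in these data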;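 note: 0% = DMSO wells median and 100% = median of wells with control inhibitor compound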
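Assay system: T. brucei methionyl-tRNA synthetase, purified | Medium: HEPES buffer with MgCl2, KCl, DTT, spermine, BSA, pyrophosphatase | Compound: 11.9 µM single point | Incubation: 15 min enzyme-compound preincubation, 2 h reaction, 10 min detection, 25 °C | Measured by: Kinase-Glo luciferase luminescence reporting remaining unconsumed ATP | Measure: % inhibition normalized to control-well medians | Replication: Singlicate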
CSN inh – CSN deneddylation inhibition | inhibition, % at 12.5 µM | 0.38% of 360,000 active | Purified CSN, SCF-Nedd8-OG deneddylation, fluorescence polarization | Q92905;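 active = pattern-corrected inhibition above about 35%, with an unprinted fluorescence ratio check between 0.5 and 1.5, limit read from the data, passing the limit was not always enough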;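 note: 0% = enzyme with substrate and 100% = substrate without enzyme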
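Material: human Csn5 produced in HEK293T cells; Input: enzyme 0.24 nM; Reagent: SCFSkp2-Nedd8OG substrate at 10 nM final; Dosing: 12.5 µM compound; Incubation: 90 min reaction at room temperature; Detection: fluorescence polarization of the substrate; Evaluation: % inhibition of substrate cleavage by Csn5; Control set: substrate-only high control, full reaction low control.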
Neddylation inh – cullin neddylation inhibition; P61081+Q13564; TR-FRET cullin neddylation, biochemical; inhibition, % at 25 µM; 0.58% of 360,000 active; in the data active = inhibition above about 36%
Target sequence (P61081 whole entry, looked up): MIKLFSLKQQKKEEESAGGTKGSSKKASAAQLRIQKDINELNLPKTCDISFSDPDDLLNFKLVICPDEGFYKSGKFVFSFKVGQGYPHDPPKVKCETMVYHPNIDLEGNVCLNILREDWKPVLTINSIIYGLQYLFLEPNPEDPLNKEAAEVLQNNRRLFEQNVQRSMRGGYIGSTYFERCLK
Target sequence (Q13564 whole entry, looked up): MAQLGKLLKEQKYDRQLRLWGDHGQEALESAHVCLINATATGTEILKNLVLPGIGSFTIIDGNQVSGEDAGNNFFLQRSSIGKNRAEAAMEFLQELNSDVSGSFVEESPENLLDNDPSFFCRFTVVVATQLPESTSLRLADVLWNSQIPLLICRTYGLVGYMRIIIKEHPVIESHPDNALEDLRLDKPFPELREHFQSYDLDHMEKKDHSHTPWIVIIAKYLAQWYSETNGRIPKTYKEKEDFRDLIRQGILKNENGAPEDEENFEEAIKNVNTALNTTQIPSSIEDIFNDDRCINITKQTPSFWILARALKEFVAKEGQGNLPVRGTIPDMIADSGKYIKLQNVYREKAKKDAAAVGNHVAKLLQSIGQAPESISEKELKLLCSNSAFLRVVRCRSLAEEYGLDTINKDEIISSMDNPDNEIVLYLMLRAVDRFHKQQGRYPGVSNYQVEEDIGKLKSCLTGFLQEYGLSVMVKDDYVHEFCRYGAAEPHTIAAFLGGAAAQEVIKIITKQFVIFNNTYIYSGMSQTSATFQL
PREPL inhibitor – inhibits the human prolyl oligopeptidase-like enzyme; Q4J6C6; recombinant PREPL, fluorescence polarization activity-based probe; inhibition, % at 5.96 µM; 0.68% of 320,000 active; in the data active = inhibition above about 43%;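 note: 0% = enzyme with DMSO and 100% = wells lacking enzyme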
HNF4A confirm – change in binding of human HNF4 alpha to DNA, retest | 99% of 210 active | activity change, % at 12.5 µM | AID 1224897 | HNF4A-FITC DNA binding, fluorescence polarization, 1 h | shares compounds with HNF4A DNA FP; call rule not given here
Numbers without * were called inactive; / = no result shown; + = active, no number.

SMILES	HNF4A DNA FP	Rpn11 inh	TbMetRS inhib	CSN inh	Neddylation inh	PREPL inhibitor	HNF4A confirm
COC(=O)C(=Cc1ccccc1[N+](=O)[O-])C(=O)OC	-1	-4	-1	3	0	12	/
CC(NC(=O)/C(C#N)=C1\N=C(NC(=O)c2ccco2)c2ccccc21)c1ccccc1 (stereo unspecified)	74*	26	0	11	15	19	36*
Cc1ccc2c(c1)c1c(n2CC2COC(C)(C)O2)C(=O)CCC1 (stereo unspecified)	1	6	0	0	/	8	/
COc1ccc2c(c1)C1=NN(/C(C)=C\C(C)=O)C(c3ccccc3)C1CC2 (stereo unspecified)	40*	26	0	9	17	17	53*
CCSc1nsc(NC(=O)Nc2cccc(OC)c2)n1	1	-7	0	4	1	11	/
CCOC(=O)CCCCCC(=O)Nc1ccc2c(c1)C(=O)N([C@@H](C)CO)C[C@H](C)[C@H](CN(C)C(=O)Nc1ccc(F)cc1)OCCCC[C@H](C)O2	6	4	-1	6	-3	/	/
N#Cc1cc(Oc2ccc3ccccc3c2)c(-n2nnc3ccccc32)cc1C#N	62*	1	-1	-5	1	-32	36*
COc1ccc(/C=C2\SC(=S)N(CCC(=O)NC3=NCCS3)C2=O)cc1OC	53*	/	0	-2	-36	16	77*
CC(=O)c1ccc(NC(=O)c2ccc(NC(=O)c3ccco3)cc2)cc1	86*	+	0	20	-12	6	111*
O=C(NCc1ccccn1)c1cccc(NS(=O)(=O)c2ccc(Br)cc2)c1	1	2	0	2	8	6	/
COc1ccc2c(c1)CCC(=O)[C@H](O)C[C@H](c1ccccc1)OC2=O	1	/	0	-4	8	/	/
CCOc1ccc(N2CC(C(=O)NNC(=O)c3ccc(F)cc3)CC2=O)cc1 (stereo unspecified)	-1	0	0	3	11	0	/
O=C(Nc1ccccn1)c1cc(-c2cccc(Cl)c2)nc2ccccc12	-3	-2	-1	-2	-12	-7	/
COc1ccccc1Nc1nc(Cl)c(C=O)s1	50*	/	-1	38*	-42	13	89*
COc1cc(/C=N/NC(=O)c2cc(-c3ccco3)nc3ccccc23)cc(OC)c1O	-1	3	0	3	-6	9	/
Cn1c(=O)c(=O)n(C)c2cc(S(=O)(=O)N3CCc4ccccc43)ccc21	43*	27	0	12	-13	9	47*
O=C1NC(=S)N(C(=O)c2ccc(F)cc2)/C1=C/c1ccccc1	78*	/	0	55*	7	6	89*
Cc1ccc2nc(SCC(=O)N3CCN(C(=O)c4ccco4)CC3)[nH]c2c1	1	6	1	2	10	4	/
C#CCOCCOCCOCCNc1nc(N2CCN(C(=O)C([C@@H](C)O)n3cc([C@@H](N)CCCCN)nn3)CC2)nc(N2CCN(C(=O)[C@H](CCCCN)n3cc([C@@H](N)[C@H](C)CC)nn3)CC2)n1 (stereo partly specified)	76*	13	1	85*	21	27	94*
CCOc1cc(CNc2ccc(N(C)C)cc2)cc(Br)c1OCC(=O)NC(C)(C)C	1	-5	0	-2	9	14	/
Cc1nc2ccccc2c2oc(C(=O)N3CCN(C4CCCCC4)CC3)cc12	0	3	-1	1	1	-1	/
Cc1c(Br)cccc1NC(=O)C1(C)CCN1Cc1ccccc1OC(F)F (stereo unspecified)	2	-4	0	-4	-1	/	/
CC(=O)c1ccc(NC(=O)CN(c2c(C)cccc2C)S(C)(=O)=O)cc1	-2	-8	0	-4	-8	/	/
N#C/C(=C/C1=C(N2CCOCC2)C(=C/c2cccc([N+](=O)[O-])c2)/CC1)C(=O)Nc1ccccc1F	49*	35	0	53*	-24	/	65*
CC(=O)c1sc(N/N=C\c2cccc(Br)c2)nc1C	39*	/	1	27	/	37	57*
SMILES	HNF4A DNA FP	Rpn11 inh	TbMetRS inhib	CSN inh	Neddylation inh	PREPL inhibitor	HNF4A confirm
CCOC(=O)c1c(NC(=S)Nc2ccc(Cl)cc2)sc2c1CCN(C)C2	58*	/	0	61*	-31	39	83*
COc1ccc(N=Nc2ccc(O)c3ncccc23)cc1	-11	8	-1	4	-32	17	/
O=C(Cc1ccccc1)Nc1ccc(NC(=O)c2ccccc2)nc1	2	2	1	2	4	14	/
CN(C(=O)COC(=O)c1ccc(Cl)c(S(=O)(=O)NCc2ccccc2)c1)C1CCS(=O)(=O)C1 (stereo unspecified)	6	2	0	-4	12	/	/
COCCCNC(=S)N(CCO)Cc1cc2cc3c(cc2[nH]c1=O)OCCO3	0	6	0	-3	32	-6	/
Clc1ccc(C2=Nn3c(nnc3-c3cccnc3)SC2)s1	1	16	-1	0	-33	-13	/
CCN(CC)C(=O)C1=C(C)N(CCCN2CCCC2=O)C(=O)C(CC(=O)NCCCN(C)C)C1 (stereo unspecified)	-10	0	-1	4	-1	/	/
Cc1cccc(NC(=O)c2sc3nc(-c4ccc(F)cc4)cn3c2C)n1	37*	/	-1	36*	-189	10	38*
COc1cc(/C=C2/SC(=S)N(C)C2=O)ccc1OC(=O)c1ccco1	49*	16	2	25	-29	9	37*
COc1ccc(C2CC(c3ccccc3)=NN2S(=O)(=O)c2ccccc2)cc1 (stereo unspecified)	77*	29	0	6	-3	14	59*
CC(C(=O)OCC(=O)Nc1ccccc1OC(F)F)N1C(=O)C2CC=CCC2C1=O (stereo unspecified)	5	-6	0	3	20	/	/
COc1ccc2cc(C(c3nnnn3CCc3ccccc3)N3CCC(O)CC3)c(=O)[nH]c2c1 (stereo unspecified)	55*	/	0	14	-7	-28	51*
N#Cc1ccsc1NC(=O)c1ccc2ncsc2c1	69*	/	0	59*	-139	/	77*
NC(=O)c1ccccc1NC(=O)CN1CCN(Cc2ccc(Cl)cc2Cl)CC1	-3	-20	0	2	-9	13	/
COc1cc(/C=C2\C(=N)N3N=CSC3=NC2=O)cc(Br)c1OC(=O)c1ccco1	39*	31	0	13	-64	16	79*
